This note sets out measurements from ChEMBL document CHEMBL1138520, “Molecular and conformational determinants of pituitary adenylate cyclase-activating polypeptide (PACAP) for activation of the PAC1 receptor” (J Med Chem, 2009).

In assay [1] the target is T1, Pituitary adenylate cyclase-activating polypeptide type I receptor (Homo sapiens, UniProt P41586). Description: Displacement of [125I]Ac-PACAP27 from human recombinant PAC1 receptor expressed in CHO cells by gamma- counter. Type of assay: cell-based. For orientation: In a radioligand displacement assay an active substance lowers the binding of a labelled ligand.
Target sequence in this assay (P41586 whole entry): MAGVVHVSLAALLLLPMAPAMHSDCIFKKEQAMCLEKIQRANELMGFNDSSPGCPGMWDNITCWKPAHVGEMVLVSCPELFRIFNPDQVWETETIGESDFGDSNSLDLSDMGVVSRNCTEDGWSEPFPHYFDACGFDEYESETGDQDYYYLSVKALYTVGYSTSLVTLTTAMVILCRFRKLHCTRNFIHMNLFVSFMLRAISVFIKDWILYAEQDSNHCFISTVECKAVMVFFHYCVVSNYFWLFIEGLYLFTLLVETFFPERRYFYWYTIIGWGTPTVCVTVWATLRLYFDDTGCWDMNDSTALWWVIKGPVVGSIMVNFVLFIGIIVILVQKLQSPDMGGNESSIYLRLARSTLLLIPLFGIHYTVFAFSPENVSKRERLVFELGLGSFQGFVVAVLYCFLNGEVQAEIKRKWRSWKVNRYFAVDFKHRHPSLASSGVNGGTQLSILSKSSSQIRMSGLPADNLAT
For assay [2], the target named is T1, Pituitary adenylate cyclase-activating polypeptide type I receptor. Description: Agonist activity at human recombinant PAC1 receptor expressed in CHO cells assessed as PACAP38-induced calcium mobilization by FLIPR assay. The assay is classed as functional, cell-based. In a few lines:
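CHO cells stably expressing recombinant human PAC1, plated 24 h before assay, loaded with fluo-4 AM for 60 min at 37 °C in the dark, then rinsed into HBSS for 15 min at 37 °C. EC50 and efficacy came from nonlinear regression; 4-10 independent assays in duplicate.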
On the technique in general: Calcium assays in cells follow changes in intracellular calcium, usually with a dye or a luminescent sensor.
Target sequence in this assay (P41586 whole entry): as above

For assay [3] the target is unchanged. Description: Agonist activity at human recombinant PAC1 receptor expressed in CHO cells assessed as PACAP38-induced calcium mobilization by FLIPR assay relative to PACAP38. Type of assay: functional, cell-based. In a few lines:
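CHO cells stably expressing recombinant human PAC1, plated 24 h before assay, loaded with fluo-4 AM for 60 min at 37 °C in the dark, then rinsed into HBSS for 15 min at 37 °C. Peptide was added 18 s into a 150 s read (ex 480/em 525 nm), at final concentrations of 1 × 10-12 to 1 × 10^-5 M. Response was normalised to 1 × 10^-5 M PACAP38 on each plate. EC50 and efficacy came from nonlinear regression; 4-10 independent assays in duplicate.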
Target sequence in this assay (P41586 21-468 limits assumed): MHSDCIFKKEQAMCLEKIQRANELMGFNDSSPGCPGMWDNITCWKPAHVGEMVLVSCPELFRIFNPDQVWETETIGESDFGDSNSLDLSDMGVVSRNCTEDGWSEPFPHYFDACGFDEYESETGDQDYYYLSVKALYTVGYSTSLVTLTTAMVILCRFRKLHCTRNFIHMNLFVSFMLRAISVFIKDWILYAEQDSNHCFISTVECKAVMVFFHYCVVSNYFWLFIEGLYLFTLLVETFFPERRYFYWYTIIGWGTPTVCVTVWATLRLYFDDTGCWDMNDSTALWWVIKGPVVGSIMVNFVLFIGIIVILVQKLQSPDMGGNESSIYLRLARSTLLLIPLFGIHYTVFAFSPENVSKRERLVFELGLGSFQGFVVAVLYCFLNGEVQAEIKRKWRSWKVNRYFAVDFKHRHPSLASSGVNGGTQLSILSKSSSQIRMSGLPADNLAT

Regarding `CC[C@H](C)[C@H](NC(=O)CNC(=O)[C@H](CC(=O)O)N(C)C(=O)[C@H](CO)NC(=O)[C@@H](N)Cc1cnc[nH]1)C(=O)N[C@@H](Cc1ccccc1)C(=O)N[C@H](C(=O)N[C@@H](CC(=O)O)C(=O)N[C@@H](CO)C(=O)N[C@@H](Cc1ccc(O)cc1)C(=O)N[C@@H](CO)C(=O)N[C@@H](CCCNC(=N)N)C(=O)N[C@@H](Cc1ccc(O)cc1)C(=O)N[C@@H](CCCNC(=N)N)C(=O)N[C@@H](CCCCN)C(=O)N[C@@H](CCC(N)=O)C(=O)N[C@@H](CCSC)C(=O)N[C@@H](C)C(=O)N[C@H](C(=O)N[C@@H](CCCCN)C(=O)N[C@@H](CCCCN)C(=O)N[C@@H](Cc1ccc(O)cc1)C(=O)N[C@@H](CC(C)C)C(=O)N[C@@H](C)C(=O)N[C@@H](C)C(=O)N[C@H](C(=O)N[C@@H](CC(C)C)C(=O)NCC(=O)N[C@@H](CCCCN)C(=O)N[C@@H](CCCNC(=N)N)C(=O)N[C@@H](Cc1ccc(O)cc1)C(=O)N[C@@H](CCCCN)C(=O)N[C@@H](CCC(N)=O)C(=O)N[C@@H](CCCNC(=N)N)C(=O)N[C@H](C(=O)N[C@@H](CCCCN)C(=O)N[C@@H](CC(N)=O)C(=O)N[C@@H](CCCCN)C(N)=O)C(C)C)C(C)C)C(C)C)[C@@H](C)O`, the IC50 (in general, the concentration that inhibits the measured activity by half) in assay [1] was 0.0104 µM. The EC50 (commonly the concentration that produces a half-maximal response) in assay [2] came out at 0.219 µM. The Emax (commonly the greatest response seen or fitted, relative to the assay's reference) in assay [3] is 92.5%.

As for `CC[C@H](C)[C@H](NC(=O)CNC(=O)[C@H](CC(=O)O)NC(=O)[C@H](CO)NC(=O)[C@@H](N)Cc1cnc[nH]1)C(=O)N1Cc2ccccc2CC1C(=O)N[C@H](C(=O)N[C@@H](CC(=O)O)C(=O)N[C@@H](CO)C(=O)N[C@@H](Cc1ccc(O)cc1)C(=O)N[C@@H](CO)C(=O)N[C@@H](CCCNC(=N)N)C(=O)N[C@@H](Cc1ccc(O)cc1)C(=O)N[C@@H](CCCNC(=N)N)C(=O)N[C@@H](CCCCN)C(=O)N[C@@H](CCC(N)=O)C(=O)N[C@@H](CCSC)C(=O)N[C@@H](C)C(=O)N[C@H](C(=O)N[C@@H](CCCCN)C(=O)N[C@@H](CCCCN)C(=O)N[C@@H](Cc1ccc(O)cc1)C(=O)N[C@@H](CC(C)C)C(=O)N[C@@H](C)C(=O)N[C@@H](C)C(=O)N[C@H](C(=O)N[C@@H](CC(C)C)C(N)=O)C(C)C)C(C)C)[C@@H](C)O` (some centres undefined), in assay [1], the IC50 is 2.17 µM. Moreover, in assay [2], the EC50 came to 0.564 µM. In assay [3], the Emax was 65.9%.

Turning to `CC[C@H](C)[C@H](NC(=O)CNC(=O)[C@H](CC(=O)O)NC(=O)[C@@H]1CCCN1C(=O)[C@@H](N)Cc1cnc[nH]1)C(=O)N[C@@H](Cc1ccccc1)C(=O)N[C@H](C(=O)N[C@@H](CC(=O)O)C(=O)N[C@@H](CO)C(=O)N[C@@H](Cc1ccc(O)cc1)C(=O)N[C@@H](CO)C(=O)N[C@@H](CCCNC(=N)N)C(=O)N[C@@H](Cc1ccc(O)cc1)C(=O)N[C@@H](CCCNC(=N)N)C(=O)N[C@@H](CCCCN)C(=O)N[C@@H](CCC(N)=O)C(=O)N[C@@H](CCSC)C(=O)N[C@@H](C)C(=O)N[C@H](C(=O)N[C@@H](CCCCN)C(=O)N[C@@H](CCCCN)C(=O)N[C@@H](Cc1ccc(O)cc1)C(=O)N[C@@H](CC(C)C)C(=O)N[C@@H](C)C(=O)N[C@@H](C)C(=O)N[C@H](C(=O)N[C@@H](CC(C)C)C(=O)NCC(=O)N[C@@H](CCCCN)C(=O)N[C@@H](CCCNC(=N)N)C(=O)N[C@@H](Cc1ccc(O)cc1)C(=O)N[C@@H](CCCCN)C(=O)N[C@@H](CCC(N)=O)C(=O)N[C@@H](CCCNC(=N)N)C(=O)N[C@H](C(=O)N[C@@H](CCCCN)C(=O)N[C@@H](CC(N)=O)C(=O)N[C@@H](CCCCN)C(N)=O)C(C)C)C(C)C)C(C)C)[C@@H](C)O`, in assay [1], the IC50 is 0.0085 µM. Moreover, the EC50 in assay [2] is 0.0041 µM. For the same compound, the Emax in assay [3] amounted to 89.3%.
